Measurements published in ChEMBL document CHEMBL2321778, “GC-targeted C8-linked pyrrolobenzodiazepine-biaryl conjugates with femtomolar in vitro cytotoxicity and in vivo antitumor activity in mouse models” (J Med Chem, 2013).
The source made the active and inactive calls. No cut-off for these calls is given here.

Key:
[1] = Selectivity ratio of deltaTm for GC-rich FAM-GCGCAGATTTTCTGCGC-TAMRA DNA (unknown origin) to deltaTm for AT-rich FAM-TATAAGATTTTCTTATA-TAMRA DNA (unknown origin)
Summary of the method: (§1)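 Fam/Tamra-labelled hairpins, 400 nM in 50 mM potassium cacodylate pH 7.4, annealed at 85 °C for 5 min, cooled over 5 h, then mixed 1:1 with ligand diluted from DMSO stock; ligand 1 μM, 24 h incubation. Fluorescence (excitation 450−495, emission 515−545 nm) read every 0.5 °C from 30−100 °C; Tm from first-derivative maximum of smoothed curves, ΔTm versus blank.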

A2780 = test: Cytotoxicity against human A2780 cells after 96 hrs by MTT assay; type: functional, cell-based; conditions: A2780, 96 h
Summary of the method: (§2)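 Adherent cells were grown at 37 °C in 5% CO2 in DMEM or MEM with 10% FBS, L-glutamine, nonessential amino acids and hydrocortisone, then seeded to 30–40% confluence. Compounds were dissolved in water at up to 100 μM, serially diluted tenfold and added for 96 h of continuous exposure. MTT absorbance was read at 570 nm, and IC50 was taken from dose–response analysis.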

[2] = Cytotoxicity against human primary CLL cells after 96 hrs by annexin V/propidium iodide staining-based FACS flow cytometric analysis; type: functional, cell-based
Summary of the method: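 Freshly isolated peripheral blood CLL cells at 1 × 10^6/mL were cultured in RPMI with penicillin, streptomycin and 10% FCS at 37 °C in 5% CO2. Serial dilutions of compound from DMSO stocks were added, with drug-free control cultures. Apoptosis was measured by annexin V/propidium iodide flow cytometry, in duplicate. LD50 came from sigmoidal curves of log concentration against percentage apoptosis.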

MIA PaCa-2 [3] = test: Cytotoxicity against human MIAPaCa2 cells after 96 hrs by MTT assay; type: functional, cell-based; conditions: MIA PaCa-2, 96 h; summary of the method: as §2
MCF7 = test: Cytotoxicity against human MCF7 cells after 96 hrs by MTT assay; type: functional, cell-based; conditions: MCF7, 96 h; summary of the method: as §2
WI-38 = test: Cytotoxicity against human WI38 cells after 96 hrs by MTT assay; type: cell-based; conditions: WI-38, 96 h; summary of the method: as §2
[4] = Binding affinity to AT-rich FAM-TATAAGATTTTCTTATA-TAMRA DNA (unknown origin) assessed as change in melting temperature at 1 uM by FRET assay; summary of the method: as §1
[5] = Binding affinity to GC-rich FAM-GCGCAGATTTTCTGCGC-TAMRA DNA (unknown origin) assessed as change in melting temperature at 1 uM by FRET assay; summary of the method: as §1
A549 = test: Cytotoxicity against human A549 cells after 96 hrs by MTT assay; type: functional, cell-based; conditions: A549, 96 h; summary of the method: as §2
MDA-MB-231 [6] = test: Cytotoxicity against human MDA-MB-231 cells after 96 hrs by MTT assay; type: functional, cell-based; conditions: MDA-MB-231, 96 h; summary of the method: as §2
[7] = Binding affinity to GC-rich GCGC-AGA-TTT-TCT-GCGC DNA (unknown origin) after 5 mins by HPLC-MS analysis (reference value: 12 %)
A-431 = test: Cytotoxicity against human A431 cells after 96 hrs by MTT assay; type: functional, cell-based; conditions: A-431, 96 h; summary of the method: as §2
[8] = Binding affinity to AT-rich TATA-AGA-TTT-TCT-TATA DNA (unknown origin) after 5 mins by HPLC-MS analysis (reference value: 70 %)
MIA PaCa-2 [9] = test: Antitumor activity against human MIAPaCa2 cells xenografted in MF1 nude mouse at 300 ug/kg/day, iv administered for 5 consecutive days followed by 2 drug-free days repeated for 3 weeks relative to control; type: functional, organism-based
Summary of the method: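 MIA PaCa-2 cells (5 × 10^6) implanted subcutaneously in flank of female MF1 nude mice (2−3 months, 20−25 g); at ~0.06 cm3, groups of six. DMSO stock diluted in saline, given by tail-vein injection at 300 μg/kg/day, five days on, two off, for three weeks; vehicle controls. Tumors measured every 3−4 days by ellipsoid formula; mice weighed for toxicity.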

[10] = Toxicity in ip dosed Swiss Webster mouse; type: organism-based; conditions: in vivo
MDA-MB-231 [11] = test: Antitumor activity against human MDA-MB-231 cells xenografted in iv dosed MF1 nude mouse administered for 5 consecutive days followed by 2 drug-free days repeated for 4 weeks relative to control; type: functional, organism-based
Summary of the method: (§3)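 MDA-MB-231 cells (5 × 10^6) implanted subcutaneously in flank of female MF1 nude mice (2−3 months, 20−25 g), passaged as ~1 mm3 tumor pieces; at ~0.06 cm3 (three weeks) split into groups of six. Agent in DMSO diluted in saline, tail-vein iv at 250 or 300 μg/kg/day, 5 days on/2 off for four weeks; untreated controls. Tumor volume (L×W×H×π/6) and body weight every 3−4 days.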

HeLa [12] = test: Downregulation of EGR in human HeLa cells at 10 nM after 4 hrs relative to control; type: functional
Summary of the method: (§4)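 Nuclear extracts from 1 × 10^7 HeLa cells treated 4 h, plus untreated controls; 10 μg nuclear protein per sample run on a 48-transcription-factor activation profiling plate array per kit instructions.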

HeLa [13] = test: Inhibition of NFkappaB activity in human HeLa cells at 10 nM after 4 hrs relative to control; type: cell-based; summary of the method: as §4
MDA-MB-231 [14] = test: Antitumor activity against human MDA-MB-231 cells xenografted in MF1 nude mouse at 300 ug/kg/day, iv administered for 5 consecutive days followed by 2 drug-free days repeated for 4 weeks measured up to 3 weeks after last dose; type: functional, organism-based; summary of the method: as §3
HeLa [15] = test: Downregulation of OCT4 in human HeLa cells at 10 nM after 4 hrs relative to control; type: functional; summary of the method: as §4
HeLa [16] = test: Downregulation of NFAT in human HeLa cells at 10 nM after 4 hrs relative to control; type: functional; summary of the method: as §4
Mus musculus [17] = test: Toxicity in MF1 nude mouse xenografted with human MDA-MB-231 cells at 250 to 300 ug/kg/day, iv; type: organism-based; conditions: in vivo
Summary of the method: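 Female MF1 nude mice (2–3 months old, 20–25 g) carried subcutaneous flank MDA-MB-231 xenografts. At about 0.06 cm3 the mice were split into groups of six: 250 or 300 μg/kg iv by tail vein, or untreated. Compound was dissolved in DMSO and diluted in saline, given daily for 5 days then 2 days off, over 4 weeks. Body weight and signs of toxicity (>20% weight loss) were checked every 3–4 days.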

CLL [18] = test: Inhibition of NFkappaB-mediated IkappaBalpha phosphorylation in human primary CLL cells at 0.1 nM after 24 hrs by Western blotting analysis; type: cell-based
Summary of the method: (§5)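 Primary CLL cells exposed 24 h, washed in PBS and lysed in HEPES-based buffer with NaF, iodoacetamide, NP40, PMSF, orthovanadate, protease and phosphatase inhibitors; Western blots probed for phosphorylated IκBα and p65, actin as loading control.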

MIA PaCa-2 [19] = test: Inhibition of NFkappaB in human MIAPaCa2 cells xenografted in mouse assessed as downregulation of BCL2 by immunohistochemical staining relative to control; type: cell-based
Summary of the method: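 Sections of MIA PaCa-2 xenograft tumors from treated and untreated mice: peroxidase quenched with 0.3% H2O2/methanol 15 min, blocked in 3% goat serum/PBS 30 min, 2 μg/mL BCL2 antibody 1 h at room temperature, then HRP […] antibody 1 h; staining quantified against controls.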

CLL [20] = test: Inhibition of NFkappaB-mediated p65 phosphorylation in human primary CLL cells at 0.1 nM after 24 hrs by Western blotting analysis; type: cell-based; summary of the method: as §5
Mus musculus [21] = test: Toxicity in Swiss Webster mouse at 350 ug/kg/day, ip; type: organism-based; conditions: in vivo, 0.35 mg/kg
HeLa [22] = test: Downregulation of SMAD in human HeLa cells at 10 nM after 4 hrs relative to control; type: functional; summary of the method: as §4
Mus musculus [23] = test: Toxicity in Swiss Webster mouse assessed as weight loss at 400 ug/kg/day, ip; type: organism-based; conditions: in vivo, 0.4 mg/kg

Compound | Ratio [1] | IC50 (A2780) [nM] | IC50 [2] [nM] | IC50 (MIA PaCa-2 [3]) [nM] | IC50 (MCF7) [nM] | IC50 (WI-38) [nM] | ΔTm [4] [°C] | ΔTm [5] [°C] | IC50 (A549) [nM] | IC50 (MDA-MB-231 [6]) [nM] | IC50 (A-431) [nM] | also measured
COC(=O)c1cc(-c2ccc(NC(=O)CCCOc3cc4c(cc3OC)C(=O)N3CCC[C@H]3C=N4)cc2)cn1C | 13 | 1.87 | 6.2 | 1.2 | 1.91 | 160 | 0.3 | 3.9 | 7.5 | 2.11 | 2.31 | Activity [7]: 67%; Activity [8]: 3%
CCOC(=O)c1nc(NC(=O)c2cc(-c3ccc(NC(=O)CCCOc4cc5c(cc4OC)C(=O)N4CCC[C@H]4C=N5)cc3)cn2C)cn1C | 5.6 | 0.15 | 3 | 0.11 | 0.37 | 1240 | 0.5 | 2.8 | 0.47 | 0.45 | 0.19 | –
COC(=O)c1cc(-c2ccc(NC(=O)c3nc(NC(=O)CCCOc4cc5c(cc4OC)C(=O)N4CCC[C@H]4C=N5)cn3C)cc2)cn1C | 1.03 | 0.021 | 0.17 | – | 2e-05 | 129 | 6 | 6.2 | 0.034 | 0.00018 | 0.018 | Activity (MIA PaCa-2 [9]): Active; MTD [10]: 0.4 mg/kg/day; Activity (MDA-MB-231 [11]): Dose-dependent effect; Activity (HeLa [12]): 30%; inhibition (HeLa [13]): 50%; Activity (MDA-MB-231 [14]): Active; Activity (HeLa [15]): 30%; Activity (HeLa [16]): 30%; Activity (Mus musculus [17]): Non-toxic; inhibition (CLL [18]): Active; inhibition (MIA PaCa-2 [19]): Active; inhibition (CLL [20]): Active; Activity (Mus musculus [21]): Non-toxic; Activity (HeLa [22]): 30%
COC(=O)c1cc(-c2ccc(N)cc2)cn1C | – | > 20000 | > 20000 | > 20000 | > 20000 | > 20000 | – | – | > 20000 | > 20000 | > 20000 | –
COC(=O)c1nc(NC(=O)c2cc(NC(=O)c3cc(-c4ccc(NC(=O)CCCOc5cc6c(cc5OC)C(=O)N5CCC[C@H]5C=N6)cc4)cn3C)cn2C)cn1C | 1.7 | > 20000 | 0.037 | 0.25 | 0.075 | 65.6 | 3.4 | 5.8 | 0.45 | 0.015 | 0.064 | –
COC(=O)c1cc(-c2ccc(NC(=O)c3cc(NC(=O)CCCOc4cc5c(cc4OC)C(=O)N4CCC[C@H]4C=N5)cn3C)cc2)cn1C | 0.28 | 0.013 | 0.098 | – | 2e-05 | 474 | 5 | 1.4 | 0.056 | 6.5e-05 | – | MTD [10]: 0.4 mg/kg/day; Activity (Mus musculus [23]): Toxic
COC(=O)c1cc(NC(=O)c2cc(-c3ccc(NC(=O)CCCOc4cc5c(cc4OC)C(=O)N4CCC[C@H]4C=N5)cc3)cn2C)cn1C | 1.48 | 0.96 | 2.1 | 0.34 | 1.7 | 426 | 2.1 | 3.1 | 0.019 | 2.7 | 4.6 | –
COC(=O)c1cc(NC(=O)c2cc(NC(=O)c3cc(-c4ccc(NC(=O)CCCOc5cc6c(cc5OC)C(=O)N5CCC[C@H]5C=N6)cc4)cn3C)cn2C)cn1C | 1.34 | 0.24 | 0.96 | 0.31 | 0.31 | 41.3 | 3.2 | 4.3 | 2.3 | 0.59 | 0.86 | –
COc1cc2c(cc1OCCCC(=O)O)N=C[C@@H]1CCCN1C2=O | 0.5 | 3760 | > 20000 | 1560 | 702 | 4660 | 0.4 | 0.2 | 1500 | 1670 | 1090 | –
COC(=O)c1cc(-c2ccc(NC(=O)c3cc(-c4ccc(NC(=O)CCCOc5cc6c(cc5OC)C(=O)N5CCC[C@H]5C=N6)cc4)cn3C)cc2)cn1C | 3.6 | 0.56 | 4.7 | 0.35 | 0.9 | 159 | 0.8 | 3.6 | 0.54 | 0.46 | 2.91 | –
COC(=O)c1cc(NC(=O)c2cc(NC(=O)CCCOc3cc4c(cc3OC)C(=O)N3CCC[C@H]3C=N4)cn2C)cn1C | 0.15 | 0.57 | 1.3 | 2.4 | 0.32 | 41.3 | 7.4 | 1.1 | 6.1 | 0.12 | 0.55 | Activity [7]: 12%; Activity [8]: 70%
